Test results published in ChEMBL document CHEMBL1122229, “alpha-adrenoreceptor reagents. 1. Synthesis of some 1,4-benzodioxans as selective presynaptic alpha 2-adrenoreceptor antagonists and potential antidepressants” (J Med Chem, 1983).
Activity calls are given as the source filed them. No cut-off for these calls is given here.

Columns and labels:
[1] = molecular target: T1, Adrenergic receptor alpha-1 (Rattus norvegicus) (UniProt P15823+P23944+P43140); experiment: In vitro postsynaptic agonist potency at alpha-1 adrenergic receptor in rat anococcygeus muscle relative to phenylephrine; format: functional, tissue-based
[2] = molecular target: T2, Adrenergic receptor alpha-1 (Rattus norvegicus, UniProt P15823+P23944+P43140); experiment: Alpha-1-adrenoceptor pA2 value against norepinephrine in vitro experiment in rat anococcygeus.
T2 sequence (P15823 whole entry): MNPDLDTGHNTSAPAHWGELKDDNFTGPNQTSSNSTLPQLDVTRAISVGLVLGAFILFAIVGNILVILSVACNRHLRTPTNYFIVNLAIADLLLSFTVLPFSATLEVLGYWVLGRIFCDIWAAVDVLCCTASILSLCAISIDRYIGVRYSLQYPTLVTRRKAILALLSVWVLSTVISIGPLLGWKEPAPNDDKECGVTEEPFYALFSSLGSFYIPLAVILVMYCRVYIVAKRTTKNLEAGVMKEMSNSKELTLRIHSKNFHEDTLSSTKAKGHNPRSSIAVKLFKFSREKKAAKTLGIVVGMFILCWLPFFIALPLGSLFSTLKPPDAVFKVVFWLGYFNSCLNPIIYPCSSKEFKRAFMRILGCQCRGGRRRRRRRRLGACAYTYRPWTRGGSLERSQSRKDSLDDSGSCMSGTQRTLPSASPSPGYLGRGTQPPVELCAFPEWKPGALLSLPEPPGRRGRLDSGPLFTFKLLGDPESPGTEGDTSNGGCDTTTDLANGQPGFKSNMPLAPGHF
T2 sequence (P23944 whole entry): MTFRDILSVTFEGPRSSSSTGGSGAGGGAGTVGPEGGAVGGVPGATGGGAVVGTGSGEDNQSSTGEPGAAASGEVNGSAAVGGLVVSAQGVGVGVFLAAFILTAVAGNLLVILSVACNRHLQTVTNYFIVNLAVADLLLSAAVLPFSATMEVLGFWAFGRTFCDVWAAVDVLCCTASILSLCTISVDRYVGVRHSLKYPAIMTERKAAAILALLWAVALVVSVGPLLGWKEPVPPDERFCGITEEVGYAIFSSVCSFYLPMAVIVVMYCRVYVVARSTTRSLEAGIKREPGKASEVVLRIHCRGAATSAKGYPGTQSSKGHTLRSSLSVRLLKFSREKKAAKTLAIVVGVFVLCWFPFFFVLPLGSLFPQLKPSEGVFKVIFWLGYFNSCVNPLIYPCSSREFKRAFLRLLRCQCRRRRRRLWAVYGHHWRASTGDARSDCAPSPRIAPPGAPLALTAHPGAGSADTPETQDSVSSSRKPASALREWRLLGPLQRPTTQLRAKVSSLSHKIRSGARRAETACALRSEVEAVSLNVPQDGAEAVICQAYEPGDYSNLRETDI
T2 sequence (P43140 whole entry): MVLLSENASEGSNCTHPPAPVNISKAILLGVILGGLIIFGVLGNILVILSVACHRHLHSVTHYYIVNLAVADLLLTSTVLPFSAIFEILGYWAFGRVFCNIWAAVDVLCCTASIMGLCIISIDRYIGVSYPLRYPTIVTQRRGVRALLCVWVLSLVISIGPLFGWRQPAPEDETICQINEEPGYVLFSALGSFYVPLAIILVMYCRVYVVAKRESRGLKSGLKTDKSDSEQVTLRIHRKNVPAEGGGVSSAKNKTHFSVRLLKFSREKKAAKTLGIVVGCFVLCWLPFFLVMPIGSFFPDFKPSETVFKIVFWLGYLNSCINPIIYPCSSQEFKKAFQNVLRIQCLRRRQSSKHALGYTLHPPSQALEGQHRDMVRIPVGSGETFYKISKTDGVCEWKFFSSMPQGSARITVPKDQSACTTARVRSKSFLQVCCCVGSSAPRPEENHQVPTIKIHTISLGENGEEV
Summary of the method: (§1)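 pA2 was obtained by Arunlakshana–Schild analysis at postsynaptic α1 (anococcygeus) or presynaptic α2 (vas deferens) sites. Values are mean ± SEM of at least six experiments.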

[3] = Ratio of pA2 value against alpha2 to alpha-1 adrenoceptor
Summary of the method: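 α2/α1 selectivity was taken as the antilog of the difference between the pA2 values at α2- and α1-adrenoreceptors.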

[4] = molecular target: T1, Adrenergic receptor alpha-1 (Rattus norvegicus); experiment: Ratio of presynaptic antagonist potency to postsynaptic antagonist potency; format: functional
[5] = molecular target: T1, Adrenergic receptor alpha-1 (Rattus norvegicus); experiment: In vitro postsynaptic antagonist potency at alpha-1-adrenoceptor in rat anococcygeus relative to compound 5 (RX781094); format: functional
[6] = molecular target: T3, Adrenergic receptor alpha-2 (Rattus norvegicus) (UniProt P22086+P19328+P22909); experiment: In vitro presynaptic antagonist potency at alpha-2 adrenergic receptor in rat or mouse vas deferens relative to compound 5 (RX781094); format: functional, tissue-based
Summary of the method: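 Prostatic halves of rat vas deferens (male Sprague–Dawley rats, 200–250 g; Krebs, 30 °C, 95% O2/5% CO2; 3-ms, 40 V, 0.1 Hz field pulses) or mouse vas deferens (Mg-free Krebs, 30 °C; 3-ms pulses, 0.1 Hz, 100–140 V) were used, with isometric twitch recording. […] The concentration giving 50% reversal was compared with the RX781094 standard in the same tissue.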

[7] = molecular target: T3, Adrenergic receptor alpha-2 (Rattus norvegicus); experiment: In vitro presynaptic agonist potency at alpha-2 adrenergic receptor in rat or mouse vas deferens relative to clonidine; IA means inactive; format: functional, tissue-based
Summary of the method: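 Field-stimulated rat or mouse vas deferens (Krebs, 30 °C, 95% O2/5% CO2, 3-ms pulses at 0.1 Hz) with isometric twitch recording. […] Standard dose-response curves were run before and after the analogue's curve.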

[8] = molecular target: T4, Adrenergic receptor alpha-2 (Rattus norvegicus, UniProt P22086+P19328+P22909); experiment: Alpha-2 adrenergic receptor pA2 value against clonidine in vitro experiment in rat vas deferens; format: tissue-based; summary of the method: as §1
T4 sequence (P22086 whole entry): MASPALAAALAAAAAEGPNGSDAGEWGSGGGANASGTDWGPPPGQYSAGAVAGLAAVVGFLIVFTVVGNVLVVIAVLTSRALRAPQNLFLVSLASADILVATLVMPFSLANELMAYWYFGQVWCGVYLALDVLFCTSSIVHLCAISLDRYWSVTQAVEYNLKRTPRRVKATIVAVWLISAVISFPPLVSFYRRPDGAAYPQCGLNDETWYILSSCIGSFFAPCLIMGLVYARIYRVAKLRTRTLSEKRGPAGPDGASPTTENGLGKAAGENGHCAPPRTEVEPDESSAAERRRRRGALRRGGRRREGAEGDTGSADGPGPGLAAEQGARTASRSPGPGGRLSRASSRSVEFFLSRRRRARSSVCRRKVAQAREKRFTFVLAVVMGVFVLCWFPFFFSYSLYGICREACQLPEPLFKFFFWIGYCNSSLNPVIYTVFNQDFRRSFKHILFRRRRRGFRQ
T4 sequence (P19328 whole entry): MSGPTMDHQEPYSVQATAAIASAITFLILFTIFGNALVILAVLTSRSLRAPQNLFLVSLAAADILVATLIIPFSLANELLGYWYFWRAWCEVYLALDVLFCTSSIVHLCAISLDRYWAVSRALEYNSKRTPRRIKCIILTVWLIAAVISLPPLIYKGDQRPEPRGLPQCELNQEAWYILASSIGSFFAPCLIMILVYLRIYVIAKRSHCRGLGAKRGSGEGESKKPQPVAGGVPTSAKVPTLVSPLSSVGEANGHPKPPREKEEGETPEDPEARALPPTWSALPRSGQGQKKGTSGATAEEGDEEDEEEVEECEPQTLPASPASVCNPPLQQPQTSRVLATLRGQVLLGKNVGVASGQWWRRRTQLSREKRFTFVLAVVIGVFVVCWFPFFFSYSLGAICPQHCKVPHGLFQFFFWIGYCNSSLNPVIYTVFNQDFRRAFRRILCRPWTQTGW
T4 sequence (P22909 whole entry): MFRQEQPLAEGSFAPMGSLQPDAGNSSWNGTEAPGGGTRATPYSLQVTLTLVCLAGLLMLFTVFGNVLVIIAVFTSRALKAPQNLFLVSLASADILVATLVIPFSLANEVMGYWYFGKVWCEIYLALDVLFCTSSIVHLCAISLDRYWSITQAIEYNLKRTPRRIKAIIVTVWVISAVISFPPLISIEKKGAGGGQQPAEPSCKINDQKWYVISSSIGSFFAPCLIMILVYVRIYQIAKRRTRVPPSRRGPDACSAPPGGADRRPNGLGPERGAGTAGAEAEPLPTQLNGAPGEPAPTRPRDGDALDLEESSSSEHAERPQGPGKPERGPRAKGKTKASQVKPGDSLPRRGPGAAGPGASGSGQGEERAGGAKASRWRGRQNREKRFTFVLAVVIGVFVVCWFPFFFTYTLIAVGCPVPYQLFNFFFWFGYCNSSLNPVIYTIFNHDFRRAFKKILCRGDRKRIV

[9] = molecular target: T2, Adrenergic receptor alpha-1; experiment: Alpha-1 adrenergic receptor pA2 value against norepinephrine in vitro experiment in rat anococcygeus.; summary of the method: as §1
[10] = molecular target: T1, Adrenergic receptor alpha-1 (Rattus norvegicus); experiment: In vitro postsynaptic antagonist potency at alpha-1 adrenergic receptor in rat anococcygeus relative to compound 5 (RX781094); format: functional
[11] = molecular target: T1, Adrenergic receptor alpha-1 (Rattus norvegicus); experiment: In vitro postsynaptic agonist potency at alpha-1 adrenergic receptor in rat anococcygeus muscle relative to phenylephrine; IA means inactive.; format: functional, tissue-based
Summary of the method: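 Rat anococcygeus muscle (male Sprague–Dawley rats, 200–250 g) suspended at 0.5 g initial tension in a 50-mL organ bath. […] Standard dose-response curves were run before and after the analogue's curve.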

SMILES | Agonist potency [1] | pA2 [2] | Selectivity [3] | Selectivity [4] | Antagonist potency [5] | Antagonist potency [6] | Agonist potency [7] | pA2 [8] | pA2 [9] | Antagonist potency [10] | Agonist potency [11]
Cc1ccc2c(c1)OC(C1=NCCN1)CO2 (stereo unspecified) | 0.004 | 5.87 | 17 | 0.14 | 0.8 | 0.08 | inactive | 7.1 |  |  | 
Cc1ccc2c(c1)OCC(C1=NCCN1)O2 (stereo unspecified) |  |  | 30 | 0.21 |  | 0.08 | inactive | 7.56 | 6.17 | 0.4 | inactive
